In one assay the target is T1, Dihydrofolate reductase (Bos taurus, UniProt P00376).
T1 sequence (P00376 whole entry): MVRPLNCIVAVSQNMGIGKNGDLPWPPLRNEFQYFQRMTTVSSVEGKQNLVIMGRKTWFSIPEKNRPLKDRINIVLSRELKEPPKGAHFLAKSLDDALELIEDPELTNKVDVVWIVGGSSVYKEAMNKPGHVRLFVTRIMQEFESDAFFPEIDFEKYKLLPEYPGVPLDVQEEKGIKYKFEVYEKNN
The assay can be described thus: Inhibition of bovine liver DHFR measured for every 1 min of 10 mins.

For assay [1], the target named is Dihydrofolate reductase (Bos taurus) (UniProt P00376). The assay can be described thus: Ratio of MTX IC50 to compound IC50 for bovine liver DHFR. The gist of the method: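 Bovine liver DHFR in Tris buffer pH 7.5, with dihydrofolate substrate. Final working levels were 0.29 g/l NADPH and 15 U/l DHFR. Absorbance was read at 340 nm at room temperature in kinetic mode every 1 min for 10 min. ΔA/min was taken relative to DMSO control to give % inhibition versus log concentration, from which the IC50 was derived. Methotrexate was the reference.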

On Dihydrofolate reductase, `Clc1ccc(/C=C2\CCCC3=C(c4ccc(Cl)cc4)Nc4cc(Cl)c(Cl)cc4N=C32)cc1` had an IC50 of 12 µM.
The same measure, in the same setting: as for `Cc1cc2c(cc1C)NC(c1ccc(Cl)cc1)=C1CCC/C(=C\c3ccc(Cl)cc3)C1=N2`, the figure is 70 µM.
Turning to `COc1ccc(/C=C2\CCCC3=C(c4ccc(OC)c(OC)c4)Nc4cc(C)c(C)cc4N=C32)cc1OC`, in assay [1], the Ratio IC50 was determined as 20. Also, 0.004 µM corresponded to half-maximal inhibition at Dihydrofolate reductase (IC50).
For the molecule `COc1cc(/C=C2\CCCC3=C(c4cc(OC)c(OC)c(OC)c4)Nc4cc(C)c(C)cc4N=C32)cc(OC)c1OC`, it took 1 µM to reach half-maximal inhibition at Dihydrofolate reductase (IC50).
Same read-out and setting: as for `Brc1ccc(/C=C2\CCCC3=C(c4ccc(Br)cc4)Nc4ccccc4N=C32)cc1`, the figure is 65 µM; as for `COc1ccc(/C=C2\CCCC3=C(c4ccc(OC)cc4)Nc4cc(C)c(C)cc4N=C32)cc1`, 0.1 µM.

By IC50 is commonly meant the point on the concentration scale where inhibition reaches its midpoint. Lower therefore signals greater potency in that assay.

The record behind these values is ChEMBL document CHEMBL3112482, “Nonclassical antifolates, part 5. Benzodiazepine analogs as a new class of DHFR inhibitors: synthesis, antitumor testing and molecular modeling study” (Eur J Med Chem, 2014).
